25 compounds from ChEMBL document CHEMBL1126550, “Nanomolar-affinity, non-peptide oxytocin receptor antagonists” (J Med Chem, 1993) can be followed below.

pIC50, pKi: −log10 of the molar value.

The species entered for test [1] is Rattus norvegicus. Description: Tested for antagonistic activity in isolated rat uterus. The settings on record: read-out: pA2 (converted). Type of test: functional.
Test [2] deals with T1, Oxytocin receptor (Homo sapiens, UniProt P30559).
T1 sequence (P30559 whole entry): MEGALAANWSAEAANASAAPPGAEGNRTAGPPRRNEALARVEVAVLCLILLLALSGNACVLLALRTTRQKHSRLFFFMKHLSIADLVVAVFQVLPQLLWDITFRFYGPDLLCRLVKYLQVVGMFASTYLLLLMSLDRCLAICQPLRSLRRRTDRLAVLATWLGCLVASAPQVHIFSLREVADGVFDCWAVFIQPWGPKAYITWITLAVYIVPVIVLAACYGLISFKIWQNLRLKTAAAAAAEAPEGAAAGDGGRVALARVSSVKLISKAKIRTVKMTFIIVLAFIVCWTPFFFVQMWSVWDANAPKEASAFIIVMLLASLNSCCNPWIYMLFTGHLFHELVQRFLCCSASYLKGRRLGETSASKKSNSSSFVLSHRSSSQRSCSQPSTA
Description: Tested against human uterine OT receptor.

Another test has as its target Vasopressin V2 receptor (Rattus norvegicus, UniProt Q00788). Description: Inhibition of radioligand [3H]-AVP binding to the vasopressin V2 receptor in rat kidney tissue. Put shortly:
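[3H]AVP (80–90 Ci/mmol) at 2 nM competed on crude membranes from male rat kidney medulla (V2 sites). Equilibrium 30 min at 30 °C in 100 mM Tris-HCl, 5 mM MgCl2, 0.1% BSA, 50 μM PMSF, 50 μg/mL bacitracin, pH 8.0. Nonspecific binding with 10 μM unlabeled AVP. Glass-fiber filtration. IC50 by linear regression of % inhibition vs log concentration, seven concentrations.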

Test [3] deals with Rattus norvegicus. Description: Tested for inhibition of OT-stimulated uterine activity in the rat after an intravenous dose. The test is classed as functional.
Test [4] addresses T2, Oxytocin receptor (Rattus norvegicus, UniProt P70536).
T2 sequence (P70536 whole entry): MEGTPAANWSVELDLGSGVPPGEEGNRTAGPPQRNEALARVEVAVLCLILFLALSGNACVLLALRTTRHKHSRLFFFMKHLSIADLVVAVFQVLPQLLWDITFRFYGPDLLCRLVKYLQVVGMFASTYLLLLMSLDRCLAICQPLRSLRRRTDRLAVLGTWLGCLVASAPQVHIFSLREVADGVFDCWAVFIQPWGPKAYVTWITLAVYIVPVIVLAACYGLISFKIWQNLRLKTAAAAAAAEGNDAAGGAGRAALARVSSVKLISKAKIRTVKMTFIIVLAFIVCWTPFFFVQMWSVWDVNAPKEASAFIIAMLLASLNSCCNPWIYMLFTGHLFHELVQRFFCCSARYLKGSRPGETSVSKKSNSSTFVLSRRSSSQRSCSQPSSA
Description: Tested against rat uterine OT receptor. Put shortly: (§1)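 Uteri taken from rats given diethylstilbestrol dipropionate (0.3 mg/kg ip, 18–24 h before), crude membranes. 1 nM [3H]OT (30–60 Ci/mmol), equilibrium 60 min at 22 °C in 50 mM Tris-HCl, 5 mM MgCl2, 0.1% BSA, pH 7.4. Nonspecific binding with 1 mM unlabeled OT. Filtered on glass fiber. Initial single-concentration screen, then IC50 from seven concentrations by linear regression.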

Test [5] addresses T2, Oxytocin receptor. Description: Inhibition of radioligand [3H]oxytocin binding at the oxytocin (OT) receptor in rat uterine tissue. Put shortly: as §1
The next test deals with Vasopressin V1 receptor (Rattus norvegicus, UniProt P48974+P30560). Description: Inhibition of radioligand [3H]AVP binding to the vasopressin V1 receptor in rat liver tissue. Put shortly:
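Crude membranes from male rat liver (V1 sites) competed with 1 nM [3H]AVP (80–90 Ci/mmol). Equilibrium 30 min, 30 °C, buffer 100 mM Tris-HCl, 5 mM MgCl2, 0.1% BSA, 50 μM PMSF, 50 μg/mL bacitracin, pH 8.0. 10 μM unlabeled AVP for nonspecific binding. Filtration through glass-fiber filters. IC50 from linear regression over seven concentrations.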

Vasopressin V2 receptor, sequence (Q00788 whole entry): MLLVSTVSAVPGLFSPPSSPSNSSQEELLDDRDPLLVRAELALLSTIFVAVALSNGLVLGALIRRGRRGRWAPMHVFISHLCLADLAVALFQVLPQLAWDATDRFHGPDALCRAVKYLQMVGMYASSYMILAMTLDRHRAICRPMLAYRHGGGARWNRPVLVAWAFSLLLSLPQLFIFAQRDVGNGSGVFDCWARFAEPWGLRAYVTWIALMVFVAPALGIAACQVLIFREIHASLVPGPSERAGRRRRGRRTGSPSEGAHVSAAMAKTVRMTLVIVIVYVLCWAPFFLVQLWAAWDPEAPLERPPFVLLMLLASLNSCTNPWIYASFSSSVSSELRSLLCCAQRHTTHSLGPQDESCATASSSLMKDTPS

Usually pKi stands for the Ki on a negative log10 scale, so that one unit is a factor of ten. What is called pIC50 is the IC50 on a negative log10 scale, so that one unit is a factor of ten. Lower therefore signals a large IC50. As a reminder, the IC50 is the concentration that gives 50% inhibition. A lower IC50 goes with inhibition by little substance. As to `CC1(C)[C@@H]2CC[C@@]1(CS(=O)(=O)N1CCC3(CCc4ccccc43)CC1)[C@@H](NC(=O)Cc1c[nH]cn1)C2`, the Kb in the test listed under Rattus norvegicus [1] is 0.0117 µM. Besides, the figures for the pKi at Oxytocin receptor [2] and on Oxytocin receptor [4] were 7.21 and 7.59, respectively. Also, the results for the pIC50 on Vasopressin V2 receptor and on Oxytocin receptor [5] were 4.77 and 7.28, respectively. This compound also had an AD50 in the test with Rattus norvegicus [3] of 1.5 mg/kg. Also, the IC50 on Vasopressin V1 receptor came to 5.6 µM.
On to `CC1(C)[C@@H]2CC[C@@]1(CS(=O)(=O)N1CCC3(CCc4ccccc43)CC1)[C@@H](N1C(=O)CN(CCCn3ccnc3)C1=O)C2`, for which the negative logarithm of the IC50 (pIC50) at Vasopressin V2 receptor was 5.72; on Oxytocin receptor [5], 7.72. The compound also gave an IC50 on Vasopressin V1 receptor of 0.5 µM.
On to `CC1(C)[C@@H]2CC[C@@]1(CS(=O)(=O)N1CCC3(CCc4ccccc43)CC1)[C@@H](NC(=O)c1cccnc1)C2`, for which the results for the negative logarithm of the IC50 (pIC50) at Vasopressin V2 receptor and on Oxytocin receptor [5] were below 5.00 and 6.59, respectively. For the same compound, the half-inhibitory concentration (IC50) on Vasopressin V1 receptor is above 1 µM.
The corresponding values for `CC1(C)[C@@H]2CC[C@@]1(CS(=O)(=O)N1CCC3(C=Cc4ccccc43)CC1)[C@@](O)(CCNC(=O)CC1CN3CCC1CC3)C2` (some centres undefined) are 5.21, 7.00 and 0.64 µM.
As to `CC1(C)[C@H]2CC[C@]1(CS(=O)(=O)N1CCC3(CCc4ccccc43)CC1)[C@@H](NC(=O)Cc1c[nH]cn1)C2`, the values for the pIC50 on Vasopressin V2 receptor and on Oxytocin receptor [5] were below 5.52 and 5.00, respectively. Also, the IC50 on Vasopressin V1 receptor is above 3 µM.
Regarding `Cn1cnc(CC(=O)NC(CCS(C)(=O)=O)C(=O)N[C@H]2C[C@H]3CC[C@]2(CS(=O)(=O)N2CCC4(CCc5ccccc54)CC2)C3(C)C)c1` (some centres undefined), the pIC50 at Vasopressin V2 receptor was 6.31; on Oxytocin receptor [5] it was 9.15. Besides, the IC50 at Vasopressin V1 receptor is 1.2 µM.
As to `CC1(C)[C@@H]2CC[C@@]1(CS(=O)(=O)N1CCC3(CCc4ccccc43)CC1)[C@@H](NC(=O)NC1CN3CCC1CC3)C2` (single isomer, unassigned; isomer A), the values for the pIC50 at Vasopressin V2 receptor and at Oxytocin receptor [5] were 5.06 and 7.33, respectively. At Vasopressin V1 receptor, this compound had a half-maximal inhibitory concentration (IC50) of 1.7 µM.
Regarding `CC1(C)[C@@H]2CC[C@@]1(CS(=O)(=O)N1CCC3(CCc4ccccc43)CC1)[C@@H](N1C(=O)CC(CC(=O)Nc3nn[nH]n3)C1=O)C2` (some centres undefined), the pIC50 on Vasopressin V2 receptor is 5.62; at Oxytocin receptor [5], 7.89. At Vasopressin V1 receptor, this compound yielded a half-inhibitory concentration (IC50) of 0.77 µM.
The corresponding values for `CC1(C)[C@@H]2CC[C@@]1(CS(=O)(=O)N1CCC3(CCc4ccccc43)CC1)[C@@H](NC(=O)Cn1cnnn1)C2` are 5.00, 6.85 and above 1 µM.
In the case of `CC1(C)[C@@H]2CC[C@@]1(CS(=O)(=O)N1CCC3(CCc4ccccc43)CC1)[C@@H](NC(=O)C1CCCCC1)C2`, the pIC50 at Vasopressin V2 receptor was below 5.00; at Oxytocin receptor [5] it was 6.19. The IC50 on Vasopressin V1 receptor is 10 µM.
The corresponding values for `CC1(C)[C@@H]2CC[C@@]1(CS(=O)(=O)N1CCC3(CCc4ccccc43)CC1)[C@@H](N1CCNC1=O)C2` are below 5.52, 7.00 and above 0.3 µM.
The corresponding values for `CC1(C)[C@@H]2CC[C@@]1(CS(=O)(=O)N1CCC3(CCc4ccccc43)CC1)[C@@H](NC(=O)CCn1ccnc1)C2` are below 5.52, 6.85 and above 3 µM.
The corresponding values for `CC1(C)[C@@H]2CC[C@@]1(CS(=O)(=O)N1CCC3(CCc4ccccc43)CC1)[C@@H](N1C(=O)CC(CC(=O)O)C1=O)C2` (some centres undefined) are 5.60, 7.52 and 1.6 µM.
As for `CC1(C)[C@@H]2CC[C@@]1(CS(=O)(=O)N1CCC3(CCc4ccccc43)CC1)[C@@H](NC(=O)[C@H](N)Cc1c[nH]cn1)C2`, the negative-log IC50 (pIC50) on Vasopressin V2 receptor is 5.26; at Oxytocin receptor [5] it was 7.35. In addition, the IC50 at Vasopressin V1 receptor turned out to be 1.5 µM.
Turning to `CN1CC(=O)N([C@H]2C[C@H]3CC[C@]2(CS(=O)(=O)N2CCC4(CCc5ccccc54)CC2)C3(C)C)C1=O`, the negative logarithm of the IC50 (pIC50) at Vasopressin V2 receptor was 5.57; at Oxytocin receptor [5], 7.85. Moreover, the 50% inhibitory concentration (IC50) on Vasopressin V1 receptor worked out at 0.96 µM.
The corresponding values for `CC(C)[C@H](N)C(=O)NC[C@@]1(O)C[C@H]2CC[C@]1(CS(=O)(=O)N1CCC3(C=Cc4ccccc43)CC1)C2(C)C` are 5.31, 7.37 and 0.29 µM.
The corresponding values for `CC1(C)[C@@H]2CC[C@@]1(CS(=O)(=O)N1CCC3(C=Cc4ccccc43)CC1)[C@@](O)(CNC(=O)C1CN3CCC1CC3)C2` (some centres undefined) are 5.21, 7.24 and 0.47 µM.
Consider `CC1(C)[C@@H]2CC[C@@]1(CS(=O)(=O)N1CCC3(CCc4ccccc43)CC1)[C@@H](N1C(=O)NC(CCS(C)(=O)=O)C1=O)C2` (some centres undefined), for which the negative-log IC50 (pIC50) at Vasopressin V2 receptor is 6.18; on Oxytocin receptor [5], 8.59. Also, the 50% inhibitory concentration (IC50) on Vasopressin V1 receptor stood at 0.11 µM.
Take `CCOC(=O)CCC(=O)N[C@H]1C[C@H]2CC[C@]1(CS(=O)(=O)N1CCC3(CCc4ccccc43)CC1)C2(C)C`: the negative-log IC50 (pIC50) at Vasopressin V2 receptor was 4.89; on Oxytocin receptor [5] it was 6.62. At Vasopressin V1 receptor, this compound had an IC50 of 16 µM.
With `CC1(C)[C@@H]2CC[C@@]1(CS(=O)(=O)N1CCC3(CCc4ccccc43)CC1)[C@@H](NC(=O)c1ccccc1)C2`, the pIC50 at Vasopressin V2 receptor is below 5.00; at Oxytocin receptor [5], 6.00. On Vasopressin V1 receptor, this compound yielded a concentration for half-maximal inhibition (IC50) of 10 µM.
In the case of `CC1(C)[C@@H]2CC[C@@]1(CS(=O)(=O)N1CCC3(C=Cc4ccccc43)CC1)C(=O)C2`, the results for the negative logarithm of the IC50 (pIC50) on Vasopressin V2 receptor and at Oxytocin receptor [5] were below 5.00 and 5.74, respectively. Besides, the IC50 at Vasopressin V1 receptor is above 10 µM.
The corresponding values for `CC1(C)[C@@H]2CC[C@@]1(CS(=O)(=O)N1CCC3(CCc4ccccc43)CC1)[C@@](O)(CN1CCCC1=O)C2` are below 5.52, 6.82 and 3 µM.
The corresponding values for `CC1(C)[C@@H]2CC[C@@]1(CS(=O)(=O)N1CCC3(CCc4ccccc43)CC1)[C@@H](N1C(=O)NC(CCS(N)(=O)=O)C1=O)C2` (some centres undefined) are 5.96, 7.89 and 0.41 µM.
In the case of `CC1(C)[C@@H]2CC[C@@]1(CS(=O)(=O)N1CCC3(CCc4ccccc43)CC1)[C@@H](NC(=O)CCc1c[nH]cn1)C2`, the pIC50 at Vasopressin V2 receptor is 4.68; on Oxytocin receptor [5], 7.03. Besides, the IC50 at Vasopressin V1 receptor was found to be 5.8 µM.
The corresponding values for `CC1(C)[C@@H]2CC[C@@]1(CS(=O)(=O)N1CCC3(C=Cc4ccccc43)CC1)[C@@](O)(CNC(=O)c1n[nH]c(N)n1)C2` are 5.32, 7.30 and 0.68 µM.
